Converted amounts (≈) assume the structure as drawn.
Key:
Enterococcus faecalis [1] = assay: Antibacterial activity against Enterococcus faecalis isolated from human incubated for 24 hrs followed by serial sub-cultivation for 24 hrs by microdilution; type: functional
Outline: (§1)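 MBC: after the 24 h LB broth microdilution (1.0 × 10⁴ CFU per well, 160 rpm), wells were serially sub-cultured into fresh broth plates and incubated a further 24 h. MBC is the lowest concentration with no visible growth, taken as 99.5% killing of the original inoculum. Duplicate, repeated three times.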

Salmonella typhimurium [2] = assay: Antibacterial activity against Salmonella Typhimurium ATCC 13311 after 24 hrs by microdilution method; type: functional, Salmonella enterica subsp. enterica serovar Typhimurium; details: Salmonella enterica, ATCC 13311, 24 h
Outline: (§2)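 Broth microdilution in 96-well plates. Bacterial suspensions were adjusted in sterile saline to 1.0 × 10⁵ CFU/ml, prepared daily and kept at 4 °C. Compound was added to LB broth with 1.0 × 10⁴ CFU per well and shaken at 160 rpm for 24 h at […] (so in the source). MIC is the lowest concentration with no visible growth under a binocular microscope. OD655 was also read. Duplicate, repeated three times.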

Enterococcus faecalis [3] = assay: Antibacterial activity against Enterococcus faecalis isolated from human after 24 hrs by microdilution method; type: functional; outline: as §2
Micrococcus flavus [4] = assay: Antibacterial activity against Micrococcus flavus ATCC 10240 incubated for 24 hrs followed by serial sub-cultivation for 24 hrs by microdilution; type: functional; details: ATCC 10240, 24 h; outline: as §1
Bacillus cereus [5] = assay: Antibacterial activity against clinical isolate of Bacillus cereus after 24 hrs by microdilution method; type: functional; outline: as §2
Staphylococcus aureus [6] = assay: Antibacterial activity against Staphylococcus aureus ATCC 6538 after 24 hrs by microdilution method; type: functional; details: ATCC 6538, 24 h; outline: as §2
Micrococcus flavus [7] = assay: Antibacterial activity against Micrococcus flavus ATCC 10240 after 24 hrs by microdilution method; type: functional; details: ATCC 10240, 24 h; outline: as §2
Pseudomonas aeruginosa [8] = assay: Antibacterial activity against Pseudomonas aeruginosa ATCC 27853 incubated for 24 hrs followed by serial sub-cultivation for 24 hrs by microdilution; type: functional; details: ATCC 27853, 24 h; outline: as §1
Pseudomonas aeruginosa [9] = assay: Antibacterial activity against Pseudomonas aeruginosa ATCC 27853 after 24 hrs by microdilution method; type: functional; details: ATCC 27853, 24 h; outline: as §2
Escherichia coli [10] = assay: Antibacterial activity against Escherichia coli ATCC 35210 incubated for 24 hrs followed by serial sub-cultivation for 24 hrs by microdilution; type: functional; details: ATCC 35210, 24 h; outline: as §1
Listeria monocytogenes [11] = assay: Antibacterial activity against Listeria monocytogenes NCTC 7973 after 24 hrs by microdilution method; type: functional; details: NCTC 7973, 24 h; outline: as §2
Listeria monocytogenes [12] = assay: Antibacterial activity against Listeria monocytogenes NCTC 7973 incubated for 24 hrs followed by serial sub-cultivation for 24 hrs by microdilution; type: functional; details: NCTC 7973, 24 h; outline: as §1
Bacillus cereus [13] = assay: Antibacterial activity against clinical isolate of Bacillus cereus incubated for 24 hrs followed by serial sub-cultivation for 24 hrs by microdilution; type: functional; outline: as §1
Staphylococcus aureus [14] = assay: Antibacterial activity against Staphylococcus aureus ATCC 6538 incubated for 24 hrs followed by serial sub-cultivation for 24 hrs by microdilution method; type: functional; details: ATCC 6538, 24 h; outline: as §1
Salmonella typhimurium [15] = assay: Antibacterial activity against Salmonella Typhimurium ATCC 13311 incubated for 24 hrs followed by serial sub-cultivation for 24 hrs by microdilution; type: functional, Salmonella enterica subsp. enterica serovar Typhimurium; details: Salmonella enterica, ATCC 13311, 24 h; outline: as §1
Escherichia coli [16] = assay: Antibacterial activity against Escherichia coli ATCC 35210 after 24 hrs by microdilution method; type: functional; details: ATCC 35210, 24 h; outline: as §2
Aspergillus ochraceus [17] = assay: Antifungal activity against Aspergillus ochraceus ATCC 12066 after 72 hrs by serial dilution technique; type: functional; details: ATCC 12066, 72 h
Outline: (§3)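 Modified microdilution in 96-well plates. Fungi were kept on malt agar at 4 °C. Spores were washed off in sterile 0.85% saline with 0.1% Tween 80. Compounds were dissolved at 1 mg/ml in 5% DMSO with 0.1% Tween 80 and added to malt broth with inoculum. Plates were shaken at 160 rpm for 72 h at 28 °C. Duplicate, repeated three times.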

Talaromyces funiculosus [18] = assay: Antifungal activity against Penicillium funiculosum ATCC 36839 incubated for 72 hrs followed by serial sub-cultivation for 72 hrs by serial dilution technique; type: functional; details: ATCC 36839, 72 h
Outline: (§4)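 MFC: material from 72 h malt broth microdilution wells was serially sub-cultured into fresh broth plates and incubated a further 72 h at 28 °C. Fungicidal concentration is taken from growth after sub-culture. Duplicate, repeated three times.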

Penicillium ochrochloron [19] = assay: Antifungal activity against Penicillium ochrochloron ATCC 9112 incubated for 72 hrs followed by serial sub-cultivation for 72 hrs by serial dilution technique; type: functional; details: ATCC 9112, 72 h; outline: as §4
Aspergillus ochraceus [20] = assay: Antifungal activity against Aspergillus ochraceus after 72 hrs by serial dilution technique
Aspergillus flavus [21] = assay: Antifungal activity against Aspergillus flavus ATCC 9643 after 72 hrs by serial dilution technique; type: functional; details: ATCC 9643, 72 h; outline: as §3
Penicillium ochrochloron [22] = assay: Antifungal activity against Penicillium ochrochloron ATCC 9112 after 72 hrs by serial dilution technique; type: functional; details: ATCC 9112, 72 h; outline: as §3
Trichoderma viride [23] = assay: Antifungal activity against Trichoderma viride IAM 5061 after 72 hrs by serial dilution technique; type: functional; details: IAM 5061, 72 h; outline: as §3
Aspergillus niger [24] = assay: Antifungal activity against Aspergillus niger ATCC 6275 after 72 hrs by serial dilution technique; type: functional; details: ATCC 6275, 72 h; outline: as §3
Trichoderma viride [25] = assay: Antifungal activity against Trichoderma viride IAM 5061 incubated for 72 hrs followed by serial sub-cultivation for 72 hrs by serial dilution technique; type: functional; details: IAM 5061, 72 h; outline: as §4
Talaromyces funiculosus [26] = assay: Antifungal activity against Penicillium funiculosum ATCC 36839 after 72 hrs by serial dilution technique; type: functional; details: ATCC 36839, 72 h; outline: as §3
Aspergillus fumigatus = assay: Antifungal activity against Aspergillus fumigatus isolated from human incubated for 72 hrs followed by serial sub-cultivation for 72 hrs by serial dilution technique; type: functional; outline: as §4
Aspergillus flavus [27] = assay: Antifungal activity against Aspergillus flavus ATCC 9643 incubated for 72 hrs followed by serial sub-cultivation for 72 hrs by serial dilution technique; type: functional; details: ATCC 9643, 72 h; outline: as §4
Candida albicans [28] = assay: Antifungal activity against Candida albicans isolated from human incubated for 72 hrs followed by serial sub-cultivation for 72 hrs by serial dilution technique; type: functional; outline: as §4
Aspergillus ochraceus [29] = assay: Antifungal activity against Aspergillus ochraceus ATCC 12066 incubated for 72 hrs followed by serial sub-cultivation for 72 hrs by serial dilution technique; type: functional; details: ATCC 12066, 72 h; outline: as §4
Candida albicans [30] = assay: Antifungal activity against Candida albicans isolated from human after 72 hrs by serial dilution technique; type: functional; outline: as §3
Aspergillus niger [31] = assay: Antifungal activity against Aspergillus niger ATCC 6275 incubated for 72 hrs followed by serial sub-cultivation for 72 hrs by serial dilution technique; type: functional; details: ATCC 6275, 72 h; outline: as §4

| MIC (Salmonella typhimurium [2]) [µM] | MIC (Enterococcus faecalis [3]) [µM] | MIC (Bacillus cereus [5]) [µM] | MIC (Staphylococcus aureus [6]) [µM] | MIC (Micrococcus flavus [7]) [µM] | MIC (Pseudomonas aeruginosa [9]) [µM] | MIC (Listeria monocytogenes [11]) [µM] | MIC (Escherichia coli [16]) [µM] | Structure (SMILES) | MBC (Enterococcus faecalis [1]) [µM] | MBC (Micrococcus flavus [4]) [µM] | MBC (Pseudomonas aeruginosa [8]) [µM] | MBC (Escherichia coli [10]) [µM] | MBC (Listeria monocytogenes [12]) [µM] | MBC (Bacillus cereus [13]) [µM] | MBC (Staphylococcus aureus [14]) [µM] | MBC (Salmonella typhimurium [15]) [µM] | MIC (Aspergillus ochraceus [17]) [µM] | MFC (Talaromyces funiculosus [18]) [µM] | MFC (Penicillium ochrochloron [19]) [µM] | MIC (Aspergillus ochraceus [20]) [µM] | further results |
| --- | --- | --- | --- | --- | --- | --- | --- | --- | --- | --- | --- | --- | --- | --- | --- | --- | --- | --- | --- | --- | --- |
| 248 (≈ 86.7 µg/mL) | 248 (≈ 86.7 µg/mL) | 248 (≈ 86.7 µg/mL) | 248 (≈ 86.7 µg/mL) | 248 (≈ 86.7 µg/mL) | 744 (≈ 260 µg/mL) | 372 (≈ 130 µg/mL) | 372 (≈ 130 µg/mL) | CC1(C)S[C@@H]2[C@H](NC(=O)[C@H](N)c3ccccc3)C(=O)N2[C@H]1C(=O)O [AMPICILLIN] | 372 (≈ 130 µg/mL) | 372 (≈ 130 µg/mL) | 1240 (≈ 433 µg/mL) | 492 (≈ 172 µg/mL) | 744 (≈ 260 µg/mL) | 372 (≈ 130 µg/mL) | 372 (≈ 130 µg/mL) | 492 (≈ 172 µg/mL) |  |  |  |  |  |
|  |  |  |  |  |  |  |  | c1ccc(-c2ccc(C(c3ccccc3)n3ccnc3)cc2)cc1 (centres undefined) [BIFONAZOLE] |  |  |  |  |  |  |  |  | 480 (≈ 149 µg/mL) | 800 (≈ 248 µg/mL) | 640 (≈ 199 µg/mL) | 480 (≈ 149 µg/mL) | MIC (Aspergillus flavus [21]): 480 µM (≈ 149 µg/mL); MIC (Penicillium ochrochloron [22]): 480 µM (≈ 149 µg/mL); MIC (Trichoderma viride [23]): 640 µM (≈ 199 µg/mL); MIC (Aspergillus niger [24]): 480 µM (≈ 149 µg/mL); MFC (Trichoderma viride [25]): 800 µM (≈ 248 µg/mL); MIC (Talaromyces funiculosus [26]): 640 µM (≈ 199 µg/mL); MFC (Aspergillus fumigatus): 640 µM (≈ 199 µg/mL); MFC (Aspergillus flavus [27]): 640 µM (≈ 199 µg/mL); MFC (Candida albicans [28]): 480 µM (≈ 149 µg/mL); MFC (Aspergillus ochraceus [29]): 800 µM (≈ 248 µg/mL); MIC (Candida albicans [30]): 320 µM (≈ 99.3 µg/mL); MFC (Aspergillus niger [31]): 640 µM (≈ 199 µg/mL) |
|  |  |  |  |  |  |  |  | CC(=O)N1CCN(c2ccc(OCC3COC(Cn4ccnc4)(c4ccc(Cl)cc4Cl)O3)cc2)CC1 (centres undefined) [KETOCONAZOLE] |  |  |  |  |  |  |  |  | 380 (≈ 202 µg/mL) | 950 (≈ 505 µg/mL) | 3800 (≈ 2020 µg/mL) | 380 (≈ 202 µg/mL) | MIC (Aspergillus flavus [21]): 2850 µM (≈ 1510 µg/mL); MIC (Penicillium ochrochloron [22]): 3800 µM (≈ 2020 µg/mL); MIC (Trichoderma viride [23]): 4750 µM (≈ 2520 µg/mL); MIC (Aspergillus niger [24]): 380 µM (≈ 202 µg/mL); MFC (Trichoderma viride [25]): 5700 µM (≈ 3030 µg/mL); MIC (Talaromyces funiculosus [26]): 380 µM (≈ 202 µg/mL); MFC (Aspergillus fumigatus): 950 µM (≈ 505 µg/mL); MFC (Aspergillus flavus [27]): 3800 µM (≈ 2020 µg/mL); MFC (Candida albicans [28]): 950 µM (≈ 505 µg/mL); MFC (Aspergillus ochraceus [29]): 950 µM (≈ 505 µg/mL); MIC (Candida albicans [30]): 380 µM (≈ 202 µg/mL); MFC (Aspergillus niger [31]): 950 µM (≈ 505 µg/mL) |
| 172 (≈ 100 µg/mL) | 43 (≈ 25 µg/mL) | 43 (≈ 25 µg/mL) | 172 (≈ 100 µg/mL) | 86 (≈ 50 µg/mL) | 172 (≈ 100 µg/mL) | 258 (≈ 150 µg/mL) | 172 (≈ 100 µg/mL) | CN[C@@H]1[C@H](O[C@H]2[C@H](O[C@H]3[C@H](O)[C@@H](O)[C@H](N=C(N)N)[C@@H](O)[C@@H]3N=C(N)N)O[C@@H](C)[C@]2(O)C=O)O[C@@H](CO)[C@H](O)[C@H]1O [STREPTOMYCIN] | 86 (≈ 50 µg/mL) | 172 (≈ 100 µg/mL) | 344 (≈ 200 µg/mL) | 344 (≈ 200 µg/mL) | 516 (≈ 300 µg/mL) | 86 (≈ 50 µg/mL) | 344 (≈ 200 µg/mL) | 344 (≈ 200 µg/mL) |  |  |  |  |  |

Source: ChEMBL document CHEMBL1926569, “Novel (E)-1-(4-methyl-2-(alkylamino)thiazol-5-yl)-3-arylprop-2-en-1-ones as potent antimicrobial agents” (2011)
